According to ChEMBL document CHEMBL1125138, “1,3-Dialkyl-3-acyltriazenes, a novel class of antineoplastic alkylating agents” (J Med Chem, 1990):

Columns and labels:
A673 = test: Evaluated for the inhibitory concentration required to cause growth inhibition of A673Mer+ sarcoma cell line using the MTT Cytotoxicity Assay; assay type: functional, cell-based; settings: Homo sapiens
How it was run: (§1)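 MTT microculture tetrazolium growth assay on human cell lines and normal fibroblasts. Cells seeded at 1000 cells/well, with compound added 24 h after plating. Cultures then incubated a further 6 days at 37 °C before MTT read-out of growth versus untreated cells.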

MCF7 = test: Evaluated for the inhibitory concentration required to cause growth inhibition of MCF-7 breast cell line using the MTT Cytotoxicity Assay; assay type: functional, cell-based; settings: Homo sapiens; how it was run: as §1
NCI-H522 (Homo sapiens) = test: Evaluated for the inhibitory concentration required to cause growth inhibition of H522 cell line of lung using the Microculture Tetrazolium (MTT) Cytotoxicity Assay
LOX IMVI = test: Evaluated for the inhibitory concentration required to cause growth inhibition of LOX melanoma cell line using the MTT Cytotoxicity Assay; assay type: functional, cell-based; settings: Homo sapiens; how it was run: as §1
NCI/ADR-RES = test: Evaluated for the inhibitory concentration required to cause growth inhibition of MCF-7ADR breast cell line using the MTT Cytotoxicity Assay; assay type: functional, cell-based; settings: Homo sapiens; how it was run: as §1
A704 = test: Evaluated for the inhibitory concentration required to cause growth inhibition of A704Rem- renal cell line using the MTT Cytotoxicity Assay; assay type: functional, cell-based; settings: Homo sapiens; how it was run: as §1
SK-MEL-5 = test: Evaluated for the inhibitory concentration required to cause growth inhibition of SK-MEL-5 melanoma cell line using the MTT Cytotoxicity Assay; assay type: functional, cell-based; settings: Homo sapiens; how it was run: as §1
NCI-H322M = test: Evaluated for the inhibitory concentration required to cause growth inhibition of H322M cell line of lung using the Microculture Tetrazolium (MTT) Cytotoxicity Assay; assay type: functional, cell-based; settings: Homo sapiens; how it was run: as §1
P388 [1] = test: Evaluated in vivo for antineoplastic activity against P388 murine leukemia tumor […] after administering intra peritoneal injection on each of 5 consecutive days at a dose of 30.0 mg/kg; assay type: functional, Mus musculus
How it was run: (§2)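 P388 leukemia-bearing mice, run through the NCI Developmental Therapeutics Program. Compound given ip once daily on 5 consecutive days. Activity read out as % T/C.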

RPMI-7951 = test: Evaluated for the inhibitory concentration required to cause growth inhibition of RPMI7951 melanoma cell line using the MTT Cytotoxicity Assay; assay type: functional, cell-based; settings: Homo sapiens; how it was run: as §1
NCI-H23 = test: Evaluated for the inhibitory concentration required to cause growth inhibition of H23 cell line of lung using the Microculture Tetrazolium (MTT) Cytotoxicity Assay; assay type: functional, cell-based; settings: Homo sapiens; how it was run: as §1
OVCAR-3 = test: Evaluated for the inhibitory concentration required to cause growth inhibition of OVCAR-3 ovarian cell line using the MTT Cytotoxicity Assay; assay type: functional, cell-based; settings: Homo sapiens; how it was run: as §1
NCI-H358 = test: Evaluated for the inhibitory concentration required to cause growth inhibition of H358M cell line of lung using the Microculture Tetrazolium (MTT) Cytotoxicity Assay; assay type: functional, cell-based; settings: Homo sapiens; how it was run: as §1
DOD-1 = test: Evaluated for the inhibitory concentration required to cause growth inhibition of DOD-1 breast cell line using the MTT Cytotoxicity Assay; assay type: functional, cell-based; settings: Homo sapiens; how it was run: as §1
A-427 = test: Evaluated for the inhibitory concentration required to cause growth inhibition of A427Mer- cell line of lung using the MTT Cytotoxicity Assay; assay type: functional, cell-based; settings: Homo sapiens; how it was run: as §1
A 172 = test: Evaluated for the inhibitory concentration required to cause growth inhibition of A172Mer- cell line of central nervous system (CNS) using the MTT Cytotoxicity Assay; assay type: functional, cell-based; settings: Homo sapiens; how it was run: as §1
[2] = tested on: MAR BEL fibroblasts cell line; test: Evaluated for the inhibitory concentration required to cause growth inhibition of MAR BEL fibroblasts cell line using the MTT Cytotoxicity Assay; assay type: functional, cell-based; settings: Homo sapiens; how it was run: as §1
HOS-TE85 = test: Evaluated for the inhibitory concentration required to cause growth inhibition of TE85Mer+ sarcoma cell line using the MTT Cytotoxicity Assay; assay type: functional, cell-based; settings: Homo sapiens; how it was run: as §1
CCD 19Lu = test: Evaluated for the inhibitory concentration required to cause growth inhibition of CCD-19Lu fibroblasts cell line using the MTT Cytotoxicity Assay; assay type: functional, cell-based; settings: Homo sapiens; how it was run: as §1
A549 = test: Evaluated for the inhibitory concentration required to cause growth inhibition of A549Rem- cell line of lung using the MTT Cytotoxicity Assay; assay type: functional, cell-based; settings: Homo sapiens; how it was run: as §1
NCI-H125 = test: Evaluated for the inhibitory concentration required to cause growth inhibition of H125 cell line of lung using the Microculture Tetrazolium (MTT) Cytotoxicity Assay; assay type: functional, cell-based; settings: Homo sapiens; how it was run: as §1
Malme-3M = test: Evaluated for the inhibitory concentration required to cause growth inhibition of MALME-3M melanoma cell line using the MTT Cytotoxicity Assay; assay type: functional, cell-based; settings: Homo sapiens; how it was run: as §1
NCI-H460 = test: Evaluated for the inhibitory concentration required to cause growth inhibition of H460 cell line of lung using the Microculture Tetrazolium (MTT) Cytotoxicity Assay; assay type: functional, cell-based; settings: Homo sapiens; how it was run: as §1
OVCAR-4 = test: Evaluated for the inhibitory concentration required to cause growth inhibition of OVCAR-4 ovarian cell line using the MTT Cytotoxicity Assay; assay type: functional, cell-based; settings: Homo sapiens; how it was run: as §1
A498 = test: Evaluated for the inhibitory concentration required to cause growth inhibition of A498Rem- renal cell line using the MTT Cytotoxicity Assay; assay type: functional, cell-based; settings: Homo sapiens; how it was run: as §1
TE-671 = test: Evaluated for the inhibitory concentration required to cause growth inhibition of TE-671 cell line of central nervous system (CNS)using the MTT Cytotoxicity Assay; assay type: functional, cell-based; settings: Homo sapiens; how it was run: as §1
U-251 = test: Evaluated for the inhibitory concentration required to cause growth inhibition of U251 cell line of central nervous system (CNS) using the MTT Cytotoxicity Assay; assay type: functional, cell-based; settings: Homo sapiens
How it was run: (§3)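 MTT cell-growth assay in human cell lines: cells harvested and seeded at 1000 cells/well in 96-well plates. Compound added after 24 h, then cultures incubated a further 6 days at 37 °C. Growth measured with and without agent.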

WiDr = test: Evaluated for the inhibitory concentration required to cause growth inhibition of WiDR colon cell line using the MTT Cytotoxicity Assay; assay type: functional, cell-based; settings: Homo sapiens; how it was run: as §3
[3] = Evaluated in vivo for antineoplastic activity against LX-1 Lung small cell carcinoma tumor xenograft in nude mice after administering intra peritoneally 3 injections at a dose of 100 mg/kg; assay type: functional, Homo sapiens
How it was run: (§4)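 Nude mice bearing tumor xenografts, run through the NCI Developmental Therapeutics Program. Compound given ip as three injections at 4-day intervals for MX-1 mammary, LX-1 lung and LOX melanoma. Activity read out as % T/C.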

[4] = Evaluated in vivo for antineoplastic activity against LOX melanoma amelanotic tumor xenograft in nude mice after administering intra peritoneally 3 injections at a dose of 800 mg/kg; assay type: functional, Homo sapiens; how it was run: as §4
MX1 [5] = test: Evaluated in vivo for antineoplastic activity against MX-1 mammary carcinoma tumor xenograft in nude mice after administering intra peritoneally 3 injections at a dose of 200 mg/kg; assay type: functional, Homo sapiens; how it was run: as §4
P388 [6] = test: Evaluated in vivo for antineoplastic activity against P388 murine leukemia tumor […] after administering intra peritoneal injection at a dose of 50 mg/kg.; assay type: functional, Mus musculus; how it was run: as §2
MX1 [7] = test: Evaluated in vivo for antineoplastic activity against MX-1 mammary carcinoma tumor xenograft in nude mice after administering intra peritoneally 3 injections at a dose of 400 mg/kg; assay type: functional, Homo sapiens; how it was run: as §4
[8] = Evaluated in vivo for antineoplastic activity against LOX melanoma amelanotic tumor xenograft in nude mice after administering intra peritoneally 3 injections at a dose of 100 mg/kg; assay type: functional, Homo sapiens; how it was run: as §4
[9] = Evaluated in vivo for antineoplastic activity against LOX melanoma amelanotic tumor xenograft in nude mice after administering intra peritoneally 3 injections at a dose of 200 mg/kg; assay type: functional, Homo sapiens; how it was run: as §4
P388 [10] = test: Evaluated in vivo for antineoplastic activity against P388 murine leukemia tumor […] after administering intra peritoneal injection at a dose of 200 mg/kg.; assay type: functional, Mus musculus; how it was run: as §2
[11] = Evaluated in vivo for antineoplastic activity against LOX melanoma amelanotic tumor xenograft in nude mice after administering intra peritoneally 3 injections at a dose of 400 mg/kg; assay type: functional, Homo sapiens; how it was run: as §4
P388 [12] = test: Evaluated in vivo for antineoplastic activity against P388 murine leukemia tumor […] after administering intra peritoneal injection at a dose of 100 mg/kg.; assay type: functional, Mus musculus; how it was run: as §2
MX1 [13] = test: Evaluated in vivo for antineoplastic activity against MX-1 mammary carcinoma tumor xenograft in nude mice after administering intra peritoneally 3 injections at a dose of 100 mg/kg; assay type: functional, Homo sapiens; how it was run: as §4
[14] = Evaluated in vivo for antineoplastic activity against LX-1 Lung small cell carcinoma tumor xenograft in nude mice after administering intra peritoneally 3 injections at a dose of 200 mg/kg; assay type: functional, Homo sapiens; how it was run: as §4

`CCOC(=O)N(C)/N=N\CCCl` showed an IC50 (A673) of 20 µM, an IC50 (MCF7) of 16 µM and an IC50 (NCI-H522 (Homo sapiens)) of 10 µM. It also gave an IC50 (LOX IMVI) of 2.4 µM, an IC50 (NCI/ADR-RES) of 17 µM and an IC50 (A704) of 18 µM. The IC50 (SK-MEL-5) was 10 µM, the IC50 (NCI-H322M) was 14 µM and the T/C (P388 [1]) was 175%. The IC50 (RPMI-7951) was 13 µM, the IC50 (NCI-H23) was 16 µM and the IC50 (OVCAR-3) was 26 µM. The IC50 (NCI-H358) was 50 µM, the IC50 (DOD-1) was 20 µM and the IC50 (A-427) was 11 µM. It also gave an IC50 (A 172) of 18 µM, an IC50 [2] of 46 µM and an IC50 (HOS-TE85) of 26 µM. For the same molecule, the IC50 (CCD 19Lu) was 45 µM, the IC50 (A549) was 14 µM and the IC50 (NCI-H125) was 30 µM. It also gave an IC50 (Malme-3M) of 15 µM, an IC50 (NCI-H460) of 50 µM and an IC50 (OVCAR-4) of 26 µM. The IC50 (A498) was 16 µM, the IC50 (TE-671) was 34 µM and the IC50 (U-251) was 8 µM. The IC50 (WiDr) was 13 µM.
`CNC(=O)N(C)/N=N\CCCl` showed an IC50 (A673) of 35 µM, an IC50 (MCF7) of 14 µM and a T/C [3] of -19%. The IC50 (NCI-H522 (Homo sapiens)) was 13 µM, the T/C [4] was 309% and the IC50 (LOX IMVI) was 10 µM. For the same molecule, the IC50 (NCI/ADR-RES) was 17 µM, the T/C (MX1 [5]) was 1% and the T/C (P388 [6]) was 175%. For the same molecule, the IC50 (A704) was 35 µM, the T/C (MX1 [7]) was -76% and the IC50 (SK-MEL-5) was 13 µM. For the same molecule, the IC50 (NCI-H322M) was 37 µM, the IC50 (RPMI-7951) was 18 µM and the IC50 (NCI-H23) was 18 µM. The IC50 (OVCAR-3) was 20 µM, the IC50 (NCI-H358) was 60 µM and the T/C [8] was 201%. The T/C [9] was 309%, the IC50 (DOD-1) was 21 µM and the IC50 (A-427) was 18 µM. It also gave an IC50 (A 172) of 27 µM, an IC50 [2] of 47 µM and an IC50 (HOS-TE85) of 26 µM. For the same molecule, the IC50 (CCD 19Lu) was 60 µM, the IC50 (A549) was 26 µM and the IC50 (NCI-H125) was 45 µM. For the same molecule, the T/C (P388 [10]) was 297%, the IC50 (Malme-3M) was 28 µM and the IC50 (NCI-H460) was 60 µM. It also gave an IC50 (OVCAR-4) of 20 µM, an IC50 (A498) of 20 µM and an IC50 (TE-671) of 55 µM. The IC50 (U-251) was 30 µM, the T/C [11] was 309% and the T/C (P388 [12]) was 196%. The T/C (MX1 [13]) was 15%, the IC50 (WiDr) was 14 µM and the T/C [14] was -66%.
